PLC-beta3 inh – PLC-beta3 (human) inhibition, primary screen; 370,000 compounds, 0.18% hits; Q01970; Purified PLC-beta3, fluorogenic substrate, fluorescence; inhibition, % at 12.2 µM; in the data active = inhibition above about 11%;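 also: 0% = median of compound wells on plate and 100% = full blocker control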
PLCg1 inh – inhibitors of human phospholipase C gamma1; purified PLC-gamma1, fluorogenic substrate, fluorescence; P19174; inhibition, % at 12.2 µM; 370,000 compounds, 0.84% hits
ARFGAP1 inhibitor – inhibitors of rat ARFGAP1. Arfgap1-stimulated ARF1 GTP hydrolysis, GDP FP detection. inhibition, % at 16.5 µM. 360,000 compounds, 0.26% hits;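 active = inhibition above a per-plate limit, mean inhibition of low control wells plus 3 SD, cut at about 25% in these data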;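 also: 0% = DMSO wells with enzyme and 100% = wells lacking Arfgap1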
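System: truncated rat Arfgap1 GAP domain / Benchmarks: high control wells lacking Arfgap1, low control full reaction with DMSO / Times: compound-enzyme preincubation 20 min, reaction 120 min, detection 60 min, 25 °C / Repeats: one replicate per compound / Also added: human ARF1(Δ1-17)-GTP substrate / Measured by: Tracer-displacement fluorescence polarization with EDTA stop, 620/688 nm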
sPLA2-III inh – Blocks human group III sPLA2 activity; QFRET BODIPY PC-A2 liposome hydrolysis, fluorescence; inhibition, % at 12.2 µM; 370,000 compounds, 0.56% hits;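 active = inhibition above mean plus 3 SD of compounds lying within the high and low control bounds, cut at about 19% in these data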;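 also: 0% = median of test compound wells and 100% = no enzyme DMSO wells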
ASAP1 inh – blocks human ASAP1-stimulated Arf1 GTP hydrolysis | GDP FP detection | 360,000 compounds, 0.19% hits | Q9ULH1 | inhibition, % at 16.5 µM; in the data active = inhibition above about 25%;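 also: 0% = vehicle with enzyme and substrate and 100% = no enzyme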
PLCg1 ctr – counter-screen for PLC-beta3 inhibitors: inhibitors of human PLC-gamma1 | shares compounds with PLCg1 inh | purified PLC-gamma1, fluorogenic substrate, fluorescence | inhibition, % at 12.3 µM | 3,300 compounds, 3.1% hits | AID 743258
PLCb3 confirm – human PLC-beta3 inhibition, confirmation | AID 743261 | inhibition, % at 12.3 µM | 3,300 compounds, 1% hits | shares compounds with PLCg1 inh | purified PLC-beta3, fluorogenic substrate fluorescence; in the data active = inhibition above about 11%
* marks the source's active call; other numbers are inactive results; . = no result shown. The list is not random: actives were taken first. Their share in the collection is about 1.9%. Rule as the data show it, unless noted: active = inhibition above about 9.5%; inactive = the rest.

SMILES | PLC-beta3 inh | PLCg1 inh | ARFGAP1 inhibitor | sPLA2-III inh | ASAP1 inh | PLCg1 ctr | PLCb3 confirm
Cc1cccc(C)c1-n1ncc(C(=O)NC2CCCC2)c1C1CCNCC1 | 2 | 15* | -1 | 7 | 9 | 0 | 6
Cc1cc(C)cc(NC(=O)CN2C(=O)NC(C)(c3ccccc3)C2=O)c1 (stereo not given) | 1 | -2 | 1 | -12 | 1 | . | .
CCCOc1ccccc1OCC(=O)Nc1cc(Cl)ccc1-n1cncn1 | 5 | 11* | -2 | 1 | 3 | -2 | -334
O=C(NC1CCCCC1)N1CCCC(c2nc(-c3cccs3)no2)C1 (stereo not given) | 10 | 10* | 5 | 5 | 7 | -7 | -1
CCCCCCC(=O)N=Nc1c(O)[nH]c2ccc([N+](=O)[O-])cc12 | -1 | 0 | 6 | 7 | -8 | . | .
CCC(C)NC(=O)C1CCN(S(=O)(=O)c2ccc3[nH]c(=O)oc3c2)CC1 (stereo not given) | 3 | 0 | . | 2 | . | . | .
CCOC(=O)c1csc(NC(=O)C2CCCN(S(=O)(=O)c3ccccc3[N+](=O)[O-])C2)n1 (stereo not given) | 1 | 1 | . | -11 | . | . | .
COc1ccc(CNCC(O)(c2ccc(F)cc2)c2ccc(F)cc2)cc1 | 1 | 3 | 6 | -8 | -1 | . | .
Cc1ccc2c(c1)C(=O)C(=O)N2CCCOc1ccccc1C | 3 | -2 | -4 | 15 | -16 | . | .
CCOC(=O)c1oc2ccccc2c1COC(=O)C(C)NC(=O)c1ccco1 (stereo not given) | 1 | 10* | 7 | -7 | 8 | 2 | 5
S=C(NC1CCCCC1)N1CCc2ccccc2C1 | 3 | 9.9* | -5 | 12 | 3 | -6 | -1
O=C(Cc1ccccc1)Nc1cccc(NC(=O)c2cccs2)c1 | 4 | 11* | 0 | -5 | 5 | -4 | -1
FC(F)(F)c1nc(Oc2ccccc2)c2ccccc2n1 | 2 | 10* | 16 | 3 | 17 | 1 | 1
CCn1cc(C(=O)O)c(=O)c2ccc(C)nc21 | 3 | 10* | 3 | 7 | 4 | -5 | -6
Cc1cc(C)cc(NC(=O)c2cccn2-c2ncc(C(F)(F)F)cc2Cl)c1 | 9 | 13* | -16 | -2 | 2 | -1 | 1
CC(=O)N(C(C)=O)N1C(=O)C2C3c4ccccc4C(c4ccccc43)C2C1=O (stereo not given) | 12* | 13* | -8 | 7 | -10 | -3 | 1
CCN(c1ccc(OC)cc1)S(=O)(=O)c1ccc2c(c1)CCN2C(=O)CCC(=O)O | 0 | 0 | -10 | 3 | 11 | . | .
CC(C)=CCN1CCN(Cc2cc(CC(C)C)n[nH]2)CC1CCO (stereo not given) | 0 | 9.6* | 8 | 9 | -2 | -1 | 0
CC(=S)/C=C1\Sc2ccccc2N1C | -1 | 1 | -4 | 3 | -8 | . | .
O=C(NNC(=O)c1ccc(F)cc1)c1ccncc1 | 1 | 11* | -11 | 0 | -21 | 1 | -1
COc1ccc(OCC(C)CN2CCC(C(O)(c3ccccc3)c3ccccc3)CC2)cc1 (stereo not given) | 8 | 6 | . | 0 | . | . | .
O=C(OCc1cn(Cc2ccc(F)c(F)c2)nn1)N1CCCC1 | 1 | 2 | . | 2 | . | . | .
CCOC(=O)N1CCN(C(=O)C[C@H]2C(=O)N(CCCOC)C3=CCCC[C@@]32C(=O)OCC)CC1 | 4 | 3 | . | 7 | . | . | .
O=C(N=C1N(CC2CC2)CC2(C=C3CCCCC3n3c(=O)n(-c4ccccc4)c(=O)n32)N1C(=O)OCc1ccccc1)c1ccccc1 (stereo not given) | 2 | 1 | . | -5 | . | . | .
Cc1onc(-c2c(F)cccc2Cl)c1C(=O)N1C=CC(C(F)(F)Cl)=NCC1 | 11* | 13* | -10 | -7 | 1 | 1 | 5
SMILES | PLC-beta3 inh | PLCg1 inh | ARFGAP1 inhibitor | sPLA2-III inh | ASAP1 inh | PLCg1 ctr | PLCb3 confirm
Cc1ccc(CC2CC(=O)N(c3nc4ccccc4n3C)C2=O)cc1 (stereo not given) | 7 | 12* | -2 | 5 | -2 | -10 | -3
Cc1ccc(NC(=O)Cn2nnc(C(=O)NCc3ccccc3)c2N)cc1C | 0 | 11* | 4 | 4 | -9 | -3 | -1
CC(C)C[C@@H](CNCC(=O)[C@H](Cc1c[nH]c2ccccc12)NC(=O)c1[nH]cnc1C(=O)N[C@@H](C)CN)NC(=O)c1nc[nH]c1C(=O)N[C@@H](Cc1ccccc1)C(=O)O | -7 | -2 | -3 | -35 | -6 | . | .
Cc1noc(C)c1NC(=O)N(C)C[C@H]1Oc2ccc(NS(=O)(=O)c3ccccc3)cc2C(=O)N([C@H](C)CO)C[C@@H]1C | 0 | 1 | 2 | 4 | -1 | . | .
CNC(=O)C1CC(=O)N/C(=N/N=C(\C)c2cccs2)S1 (stereo not given) | 11* | 7 | -3 | 3 | -4 | -1 | 0
CCNC(=O)COc1ccc(CC)cc1 | 7 | 5 | 3 | 6 | -1 | . | .
